Assay results taken from PubChem BioAssay AID686992 (Broad Institute, 2013).
Where “and” joins values, the source holds several entries; their conditions need not be identical. Equal values may be shown once. Screen size: about 260,000 compounds; about 960 (0.37%) were called active. What follows is part of a selection rich in actives, with near analogues and random picks from the rest. Unmarked numbers belong to inactive results.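 How the source made its calls: active means mean E-selectin-positive cell signal at least 10% of the positive control, reached in at least 60% of replicates, without over 20% cell loss; inconclusive means no rule given, readout overlaps actives, possibly toxicity-flagged; inactive means the rest, including those meeting only one limit.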

Target: E-selectin (Homo sapiens) (UniProt P16581)
Experiment: inducers of endothelial E-selectin expression – imaging, HUVEC, immunofluorescence imaging, single point, primary screen (AID 686992);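 further: signal is the percent of cells scored E-selectin positive by PE staining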
Settings: at 7.58 µM, active compounds read high, normalized: neutral wells 0, TNF-alpha wells 100
In short: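 Test system – human umbilical vein endothelial cells (HUVEC), E-selectin induction · Input – 3,000 HUVEC seeded per well · Buffer or medium – EGM-2, gelatin · Compound dosing – single-point compound dose · Detection – immunofluorescence imaging · Measure – percent E-selectin-positive cells · Controls – TNF-alpha high, DMSO low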

Chain of E-selectin (Homo sapiens) (P16581 whole entry, looked up): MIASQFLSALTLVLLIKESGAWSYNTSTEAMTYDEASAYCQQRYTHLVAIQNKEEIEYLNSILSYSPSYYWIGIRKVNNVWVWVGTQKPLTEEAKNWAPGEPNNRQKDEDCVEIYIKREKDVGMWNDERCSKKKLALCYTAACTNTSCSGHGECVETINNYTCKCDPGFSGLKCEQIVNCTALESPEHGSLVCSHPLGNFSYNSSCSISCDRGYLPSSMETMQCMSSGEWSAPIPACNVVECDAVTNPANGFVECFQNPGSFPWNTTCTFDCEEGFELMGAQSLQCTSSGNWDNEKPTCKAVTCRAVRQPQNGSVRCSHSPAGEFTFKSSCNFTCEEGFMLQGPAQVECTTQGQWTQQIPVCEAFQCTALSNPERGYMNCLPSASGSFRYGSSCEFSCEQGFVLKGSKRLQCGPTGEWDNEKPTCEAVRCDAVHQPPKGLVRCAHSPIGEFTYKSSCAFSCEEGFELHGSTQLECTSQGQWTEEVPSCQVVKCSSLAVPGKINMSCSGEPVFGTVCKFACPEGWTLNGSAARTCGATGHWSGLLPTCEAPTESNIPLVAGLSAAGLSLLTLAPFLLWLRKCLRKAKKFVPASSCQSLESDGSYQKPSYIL

SMILES | activation
COc1ccc(N2CCN(C(=O)CNC(=O)c3ccc(Br)o3)CC2)cc1 | -0.05%
O=C(CN1CCOCC1)NC[C@@H]1N[C@@H](CO)[C@@H]1c1ccc(-c2ccccc2)cc1 | 0.253%
C[C@H](CO)N1C[C@H](C)[C@@H](CN(C)S(=O)(=O)c2ccc(F)cc2)Oc2c(NC(=O)Nc3ccccc3)cccc2C1=O | 0.238% and 0.231%
C[C@@H]1CN([C@H](C)CO)C(=O)c2cccc(NS(C)(=O)=O)c2O[C@@H]1CN(C)C(=O)Nc1cccc2ccccc12 | 91.3% (active)
COC(=O)C(C)NC(=O)COc1ccc2ccccc2c1 (centres undefined) | 0.228%
CC(C)C[C@H]1CN([C@@H](Cc2ccccc2)CN2CCC[C@@H]2CN2C(=O)C(=O)NC[C@@H]2Cc2ccc(O)cc2)C(=O)C(=O)N1CCc1ccccc1 | 9.99%
COc1ccc(C2/C=C\CN(CC(C)C)CC(=O)N2Cc2ccc(F)cc2)cc1 (centres undefined) | -0.215%
C[C@@H]1CN([C@@H](C)CO)C(=O)Cc2cc(NC(=O)CCC(F)(F)F)ccc2O[C@@H]1CN(C)C(=O)Nc1cccc2ccccc12 | 0.23%
C[C@H]1CN([C@@H](C)CO)C(=O)Cc2cc(NS(C)(=O)=O)ccc2O[C@@H]1CN(C)S(=O)(=O)c1cccs1 | -0.124%
Cc1cc(S(=O)(=O)c2cc3ccc(O)c(C)c3oc2=O)ccc1F | 69.9% (active)
CSc1ncccc1C(=O)N1CCCC(Nc2ccc(F)c(F)c2)C1 (centres undefined) | -0.156%
Cc1noc(C)c1NC(=O)Nc1ccc2c(c1)CC(=O)N([C@H](C)CO)C[C@@H](C)[C@@H](CN(C)Cc1ccc(C(F)(F)F)cc1)O2 | -0.087%
Cc1ccc(Nc2nnc(SC(C)C(=O)NC3CC3)s2)cc1 (centres undefined) | -0.687%
Cc1c(CC(=O)NCC(=O)NCC(=O)O)c(=O)oc2cc3oc4c(c3cc12)CCCC4 | 44.8% (active)
COc1ccc(C2=NN(C(=O)c3ccccc3C(=O)O)C(c3ccccc3O)C2)cc1 (centres undefined) | 55.5% (active)
COc1ccc(C(C)(O)c2nc(-c3ccc(C)c(C)c3)cs2)cc1 (centres undefined) | -0.298%
COC(=O)C[C@@H]1CC[C@H]2[C@H](COc3ccc(NC(=O)c4ccccc4F)cc3C(=O)N2C)O1 | 0.0145%
C[C@@H](CN1C2=NC[C@@H](Cc3ccccc3)N2C[C@H]1Cc1ccc(O)cc1)NC(=O)CCC1CCCCC1 | -4.54%
C[C@@H]1CN([C@@H](C)CO)C(=O)Cc2cc(NC(=O)Nc3ccc(C(F)(F)F)cc3)ccc2O[C@H]1CN(C)C(=O)Nc1ccc(F)cc1 | -0.224%
Cc1nc(-c2ccc(F)cc2)c(CC(=O)Nc2cc(S(=O)(=O)N3CCCCC3)ccc2C)s1 | -1.09%
COc1ccc(S(=O)(=O)N(C)CC(=O)NCCCN2CCOCC2)cc1Cl | 0.0915%
C[C@H]1CN([C@@H](C)CO)C(=O)Cc2cc(NC(=O)C3CC3)ccc2O[C@@H]1CN(C)S(=O)(=O)c1cccs1 | 55.7% (active)

SMILES | activation
COc1ccc(-c2nn(-c3ccccc3)cc2/C=N/Nc2ccccn2)cc1OC | -1.26%
COc1ccc2c(c1)c(=Cc1ccc(N(C)C)cc1)c1cc(-c3ccccc3)[n+](C)n12 | 197% (active)
COCC(=O)N1[C@H](C(=O)N2CCN(C)CC2)[C@@H](CO)[C@@H]2Cn3c(ccc(C4=CCCC4)c3=O)[C@@H]21 | 0.129%
COc1ccc(C2c3[nH]c4ccccc4c3C[C@H]3C(=O)N(CC(C)C)CC(=O)N23)c(OC)c1 (some centres undefined) | 61.1% (active)
COc1ccccc1CCn1cnc(-c2ccccc2)c1C(C)C | -0.038%
COc1ccc(S(=O)(=O)NCCOc2ccccc2)cc1F | -0.118%
COC(=O)C1=C(C)N(Cc2ccc(C(F)(F)F)cc2)C(=NCc2ccc(C(F)(F)F)cc2)NC1c1cccc(Cl)c1 (centres undefined) | -0.458%
COc1ccc2c3c(n(C)c2c1)[C@@H](CO)N(Cc1ccccc1OC)CC31CN(CC2CCOCC2)C1 | -0.609%
COc1cccc(-c2ccc3c(c2)N(Cc2ccccc2OC)C(=O)C(C)S3)c1 (centres undefined) | -0.102%
C[C@H]1CN([C@@H](C)CO)C(=O)Cc2cc(NC(=O)Nc3ccc(F)cc3)ccc2O[C@H]1CN(C)C(=O)Nc1ccc(C(F)(F)F)cc1 | 29.7% (active)
C[C@H](CO)N1C[C@H](C)[C@H](CN(C)Cc2ccc(C(=O)O)cc2)Oc2ccc(NC(=O)NC3CCCCC3)cc2C1=O | 1.59%
Cc1nc(N2CCN(c3ccccn3)CC2)c2c(C)c(C(=O)Nc3ccc(F)cc3)sc2n1 | 86% (active)
CCCCCCCNC(=O)C1(CC2CC(c3cccc(Br)c3)=NO2)CCN(C(=O)c2cc(OCC)c(OCC)c(OCC)c2)CC1 (centres undefined) | 0.076%
C[C@@H]1CN([C@@H](C)CO)C(=O)c2cc(Br)cnc2O[C@@H]1CN(C)C(=O)C1CCCCC1 | -0.284% and 0.234%
Cc1cc2nc(-c3ccc(F)cc3)c(Cc3ccsc3)n2c(C)c1Br | 0.0835%
O=C(CNS(=O)(=O)c1ccccc1)N1CCN(C(=O)c2ccco2)CC1 | 0.056%
NC1=NC2(CCCCC2)N(c2ccc(F)cc2F)C(N)=N1 | 522% (active)
C[C@H]1CN([C@@H](C)CO)C(=O)c2cccc(NS(=O)(=O)c3cn(C)cn3)c2O[C@H]1CN(C)C(=O)Nc1ccc2c(c1)OCO2 | -9.5%
Cc1ccc(CSc2nc(-c3ccccc3)c(C#N)c(=O)[nH]2)cc1 | 2.35%
COc1ccc(NC(=O)N(C)C[C@@H]2OCCCC[C@@H](C)Oc3ccc(NS(C)(=O)=O)cc3C(=O)N([C@@H](C)CO)C[C@H]2C)cc1 | 0.098%
COc1ccc(S(=O)(=O)N(C)C[C@H]2Oc3ccc(NC(=O)Nc4c(C)noc4C)cc3C(=O)N([C@@H](C)CO)C[C@@H]2C)cc1 | 43.2% (active)
C[C@H](CO)N1C[C@H](C)[C@@H](CN(C)C(=O)NC2CCCCC2)Oc2c(NC(=O)Nc3ccc(F)cc3)cccc2C1=O | 42.3% (active)

SMILES | activation
O=C(O)C1CCC(CNS(=O)(=O)c2ccc(Br)cc2)CC1 (centres undefined) | -0.071%
CC(C)NC(=O)N(C)C[C@@H]1Oc2c(NC(=O)c3cnccn3)cccc2C(=O)N([C@@H](C)CO)C[C@@H]1C | 88.4% (active)
Cc1cnc(CN(C)C(=O)CC2C(=O)NCCN2Cc2cccc(F)c2F)[nH]1 (centres undefined) | -0.473%
CC1(C(=O)Nc2cccc3c2CCCC3)CCN1C(=O)C1(c2ccccc2)CC1 (centres undefined) | 0.283%
CC(=O)N1C[C@@H](CO)[C@@H](N(C)C(=O)C(C)(C)C)C[C@H]1c1ccccc1Br | -0.326%
C[C@H](CO)N1C[C@H](C)[C@H](CN(C)C(=O)Nc2ccc(F)cc2)Oc2c(NC(=O)c3cnccn3)cccc2C1=O | 0.893%
COc1cccc(C(=O)Nc2ccc3nc4n(c(=O)c3c2)CCCCC4)c1 | 0.059%
Cc1ccc(Nc2nc(-c3sc(NC(=O)c4ccccc4)nc3C)cs2)cc1 | 0.138%
CCC(=O)N1CC2(C1)[C@H](c1ccc(-c3ccc(C)cc3)cc1)[C@H](CO)N2S(C)(=O)=O | -0.277%
C[C@@H]1CN([C@H](C)CO)C(=O)Cc2cc(NC(=O)Cc3cn(C)c4ccccc34)ccc2O[C@@H]1CN(C)Cc1ccc(C(F)(F)F)cc1 | 275% (active)
COc1ccc(C2/C(=C(/O)c3ccccc3)C(=O)C(=O)N2C)c(OC)c1 (centres undefined) | 0.122%
C[C@@H]1CN([C@H](C)CO)C(=O)c2cc(Br)cnc2O[C@@H]1CN(C)C(=O)C1CC1 | 118% (active)
Cc1ccc(CC2(C)C(=O)Nc3ccc(OC(F)(F)F)cc32)cc1 (centres undefined) | -0.201%
C[C@H]1CN([C@@H](C)CO)C(=O)Cc2cc(NC(=O)Cc3cn(C)c4ccccc34)ccc2O[C@@H]1CN(C)Cc1ccc(C(F)(F)F)cc1 | 12.9%
COc1ccc(CCN2C(=O)N(c3ccc(OC)cc3)C(=O)C2CC(=O)Nc2ccc(OC)cc2)cc1 (centres undefined) | 4.19%
COC(=O)[C@@H]1[C@@H](CO)[C@@H]2Cn3c(ccc(-c4ccc(OC)cc4)c3=O)[C@@H]2N1C | 0.459%
O=C(C[C@@H]1C[C@H]2c3cc(NC(=O)NC4CCCC4)ccc3O[C@H]2[C@@H](CO)O1)NC1CCCCC1 | 0.37%
COCCCNC(=O)C[C@H]1C[C@@]2(C(=O)OC)C(=C[C@H](C(C)(C)C)O[C@@H]2C)N(Cc2ccc3c(c2)OCO3)C1=O | -0.0885%
COc1cccc2cc(S(=O)(=O)c3ccc(C)cc3)/c(=N/NS(=O)(=O)c3ccc(C)cc3)oc12 | 0.616%
CCCCCCNC(=O)O[C@H]1CN(C(=O)OC(C)C)N(C(=O)OC(C)C)[C@@H]2CN(S(=O)(=O)c3ccc(C)cc3)C[C@]12O | 0.079%
